Source: PubChem
MrgX1 antag – blocks BAM8-22 activation of human MrgX1 receptor. Q96LB2. MRGX1-HEK293 calcium flux, Fluo-4, BAM8-22 antagonism; active compounds read low. B-score at 10 µM. hit rate 1.3% among 310,000. AID 588676;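 active = calcium-response B-score plate-corrected more than 3 library SD below zero, starting fluorescence within 5 deviations, no agonist response on first addition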;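 note: peak minus trough fluorescence over baseline after final BAM8-22 challenge near maximal dose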
Target sequence (Q96LB2 whole entry, looked up): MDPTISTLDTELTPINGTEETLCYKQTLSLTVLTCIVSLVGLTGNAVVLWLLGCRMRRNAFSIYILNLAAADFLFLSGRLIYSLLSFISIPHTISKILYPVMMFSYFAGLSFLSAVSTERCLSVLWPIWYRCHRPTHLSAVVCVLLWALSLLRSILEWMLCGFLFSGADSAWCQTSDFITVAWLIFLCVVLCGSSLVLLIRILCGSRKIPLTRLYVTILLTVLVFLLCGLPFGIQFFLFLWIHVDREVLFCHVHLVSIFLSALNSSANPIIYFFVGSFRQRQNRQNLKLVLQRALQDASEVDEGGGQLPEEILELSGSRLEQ
MrgX1 allo act – human MrgX1 positive allosteric modulation, primary screen; AID 588675; hit rate 0.63% among 310,000; Q96LB2; B-score at 10 µM; MrgX1-HEK293, Fluo-4 calcium flux, FDSS; active compounds read high;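 active = plate-corrected calcium response at least 3 library SD above typical, normal starting fluorescence, not activating the receptor alone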;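 note: compound read alongside a low EC10 to EC30 dose of BAM8-22 agonist; peak minus trough fluorescence over baseline measured at the second addition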
MrgX1 ag – agonists of human MrgX1 receptor. Q96LB2. MrgX1-HEK293 cells, Fluo-4 calcium fluorescence, agonist mode; active compounds read high. B-score at 10 µM. hit rate 0.44% among 310,000;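 active = calcium response B-score plate-corrected fluorescence ratio at least 3 library SD, with starting fluorescence B-score inside 5 SD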
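Material – MrgX1-expressing HEK293 cells · Input – 15,000 cells seeded per well · Dosing – compound as first of three additions · Times – overnight seeding, then 1 h dark dye loading · Measured by – kinetic Fluo-4 NW fluorescence of intracellular calcium · Read-out – B-scored fluorescence response ratio · Benchmarks – positive and negative control wells on each plate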
RGS4 pot – potentiators or activators of RGS4; HEK293 M3R/inducible RGS4, carbachol calcium flux Fluo4; active compounds read low; B-score at 10 µM; hit rate 0.92% among 310,000; AID 463111;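 active = B-score of the integrated calcium signal more than 4 SD below the library mean, with starting fluorescence not abnormally high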;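 note: negative B-score means reduced calcium response which marks RGS4 activation or potentiation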
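Also added: carbachol at ECmax as muscarinic agonist stimulus; Assay system: HEK293 cells with stable M3R and inducible RGS4; Timing: overnight RGS4 induction, 30 min dye load 37 °C, 20 min compound RT; Measured by: Fluo4-AM (2 µM) calcium-flux fluorescence, kinetic read.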
RGS4 block – human RGS4 inhibition; AID 463165; hit rate 0.45% among 310,000; P49798; B-score at 10 µM; HEK293 M3R/RGS4 inducible, Fluo-4 calcium flux; active compounds read high; triggered by carbachol at its EC20;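 active = B-score, a plate-corrected calcium signal, over three deviations above library mean, with baseline fluorescence within five deviations of library mean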;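 note: RGS4 expression induced by doxycycline in cells with stable M3 receptor; B-score is computed from the integrated fluorescence ratio over baseline after carbachol; higher B-score means a larger calcium signal and so more RGS4 inhibition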
Target sequence (P49798 whole entry, looked up): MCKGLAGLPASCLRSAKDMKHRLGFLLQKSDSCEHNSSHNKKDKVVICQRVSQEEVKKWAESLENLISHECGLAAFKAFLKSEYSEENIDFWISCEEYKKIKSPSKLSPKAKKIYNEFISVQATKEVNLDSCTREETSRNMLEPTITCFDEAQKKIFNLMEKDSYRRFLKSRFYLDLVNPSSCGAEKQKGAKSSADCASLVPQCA
Each line names hits and unclear results; the compound was inactive in the other large screens. Hits are enriched below; roughly 3.5% of the tested compounds scored in any of these assays.

COc1ccc(C(=O)NNC(=S)NC(=O)c2ccc(F)cc2)cc1Br	none
CC(=O)NN1C(=O)/C(=C/c2ccc(Br)o2)SC1=S	MrgX1 allo act 7.1
Nc1ccc(N2C(=O)c3ccccc3C2=O)c(Cl)c1	none (no result: RGS4 pot, RGS4 block)
CC1CC(C)CN(S(=O)(=O)CC23CCC(CC2=O)C3(C)C)C1 (configuration not stated)	none
CCOC(=O)N1CCN(C(=O)c2cc3c(-c4cccc(OC)c4)nn(C)c3s2)CC1	RGS4 pot -7.1
Cc1ccc(C)c(NC(=S)NCc2ccc3c(c2)OCO3)c1	RGS4 pot -7.19
CCCCCCCCNC(C)C(O)c1ccc(SC(C)C)cc1 (configuration not stated)	RGS4 pot -6.95
COc1ccccc1OCCCN1C(=O)C(=O)c2cccc(C)c21	MrgX1 ag 28
CN1CC=C2C(C#N)=C(N)C(C#N)(C#N)C(Cc3ccccc3)C2C1 (configuration not stated)	MrgX1 ag 35.6
O=C(Nc1ccc2c(c1)OCCO2)c1ccccc1F	none
COc1cc(C(C(=O)NC2CCCC2)N(C(=O)c2snc(C(N)=O)c2N)C2CCCC2)cc(OC)c1OC (configuration not stated)	none
c1cc2c3c(cccc3c1)C(N1CCCCC1)=N2	none
CC(C)NC(=O)NC(=O)COC(=O)c1c2c(nc3ccccc13)CCC2	RGS4 pot -7
COc1ccc(N2CCN(C(=O)c3ccc(NC(=O)C4=CSCCO4)cc3)CC2)cc1	none
O=C(Nc1ccccc1C(=O)O)c1ccc(NC(=O)c2ccc(Br)o2)cc1	none
CNC[C@H](CC1CCCCC1)NC[C@H](Cc1ccccc1)NCCC12CC3CC(CC(C3)C1)C2	MrgX1 antag -9.5, MrgX1 allo act 7.7, RGS4 pot -8.9
O=C(O)CC1SC(N/N=C/c2ccc(Br)cc2)NC1=O (configuration not stated)	MrgX1 antag -5.7
OC(CN1CCCCCC1)CN(c1ccccc1)c1ccccc1 (configuration not stated)	none
COc1ccc(CN(C(=O)c2cc3ccccc3oc2=O)C2CCCC2)cc1	MrgX1 antag -5
O=C(CC(=O)NCc1ccccc1)NCc1ccccc1	none
O=C1/C(=C/c2ccc(Br)cc2)Oc2cc(O)ccc21	MrgX1 antag -9.7
N#C/C(=C\c1c(Cl)cccc1Cl)c1nc2ccccc2[nH]1	MrgX1 allo act 8.7
O=C(Nc1cccc(Cl)c1)c1ccccc1	none (no result: RGS4 pot, RGS4 block)
CC(C)(Cc1ccccc1)/[N+]([O-])=C\c1ccccc1	none
CN(C)CCNc1nc(-c2ccco2)c2c(c1C#N)CC(C)(C)OC2	none
CCN(CC)CC(=O)N1c2ccccc2Sc2ccc(Cl)cc21	RGS4 pot -9.75
Cc1cc(C)c[n+](-c2[nH]c(=O)sc2/C=N/NC([S-])=Nc2ccccc2)c1	MrgX1 antag -6.7
CCc1ccc(/C=C2\SC(=S)N(CCCC(=O)Nc3ccccc3C(=O)O)C2=O)cc1	none
CC(C)(C#CC(O)(c1ccccc1)c1ccccc1)N1CCCCC1	RGS4 pot -7.09
O=C(CSc1nnc(CNc2ccc(F)cc2)n1Cc1ccccc1)NCc1ccccc1	MrgX1 antag -6.4
Cc1ccc(-c2nc3ccccc3[nH]2)cc1NC(=O)c1ccc2c(c1)OCO2	none
Cc1cc(C)nc(NS(=O)(=O)c2ccc(N=Cc3c(C)[nH]n(-c4ccccc4)c3=O)cc2)n1	none
C/C(=C\C(=S)Nc1ccccc1)Nc1ccc2ccccc2c1	MrgX1 antag -4.5
O=C(c1ccco1)[C@@H]1[C@@H]2C(=O)N(c3ccccc3)C(=O)[C@@H]2C2c3ccccc3C=CN21 (some centres not stated)	none
Cc1cccc(C)c1-n1c(C)cc(/C=N\Nc2ccc([N+](=O)[O-])cn2)c1C	MrgX1 antag -5
Cc1ccc(S(=O)(=O)N(Cc2cccc(Cl)c2)C(=O)N2CCN(C)CC2)cc1	none
C=CCN=C1S/C(=C/c2cccc([N+](=O)[O-])c2)C(=O)N1CC=C	none
COc1ccc(CNC(=O)C(CC(C)C)NC(=O)c2ccccc2C)cc1 (configuration not stated)	none
CC(C)N1CCc2c(sc(NC(=O)CN3C(=O)c4ccccc4C3=O)c2C(N)=O)C1	none
COc1cc(C(=O)N/N=C/c2ccc(OC(=O)c3cccc(C)c3)cc2)ccc1O	none
CC(C)Oc1ccc(C(=O)NC2(C(F)(F)F)NC(=O)N(CCCc3ccccc3)C2=O)cc1 (configuration not stated)	RGS4 pot -7.11
COCCN=c1scc(-c2ccco2)n1/N=C/c1ccc(O)c(O)c1O	none (no result: RGS4 pot, RGS4 block)
COc1ccc(CNC(=O)C2CCN(S(C)(=O)=O)CC2)c(OC)c1	none
CC(C)[N+](C)(CCOC(=O)C1c2ccccc2Oc2ccccc21)C(C)C	RGS4 pot -8.51
CCCSc1nnc(NC(=O)c2sc3nc(-c4cccs4)ccc3c2N)s1	MrgX1 ag 38.2
Cc1cc(C)n(-c2nnc3c4ccccc4n(C)c3n2)n1	none
Cc1cc(C)cc(-n2c(C)cc(/C=C3\C(=N)N4N=C(CC(C)C)SC4=NC3=O)c2C)c1	RGS4 pot -7.8
COc1cc(OC)c(C(=O)Nc2ccc(C(=O)c3ccccc3)cc2)cc1OC	RGS4 pot -7.2
CCOc1ccc(C(C)=O)cc1N1C(=O)C2C3C=CC(O3)C2C1=O (configuration not stated)	MrgX1 ag 32
CC(C)C[C@@H](COc1ccccc1)N1CCN(CCc2ccccc2)CCC1=O	MrgX1 allo act 11.1
O=C(CC1C(=O)NCCN1Cc1cccc(Oc2ccccc2)c1)NCCc1ccncc1 (configuration not stated)	none
O=C1CS/C(=N/N=C/c2ccco2)N1Cc1ccc(F)cc1	none
Cc1nc(-c2ccc(NC(=O)C3CC3)cc2)cs1	none
CN1CCC(OC(=O)COc2ccc(Br)cc2)CC1	RGS4 pot -7.5
Cc1ccc(NS(=O)(=O)c2cccc(C(=O)NNC(=O)c3cccn3C)c2)c(C)c1	MrgX1 antag -6.7
CC(Oc1ccc(-c2ccccc2)c(F)c1)c1ccn(S(=O)(=O)c2ccc(Br)cc2)n1 (configuration not stated)	MrgX1 antag -5.69
O=S(=O)(c1ccc(Br)cc1)N1CCCN(Cc2cccc(F)c2)CC1	RGS4 pot -8.3
Cc1ccc(S(=O)(=O)N2CCN(C)CC2)cc1[N+](=O)[O-]	MrgX1 antag -4.9
C[C@H](O)C(=O)C1=Nc2c(nc(N)[nH]c2=O)NC1	none (no result: RGS4 pot, RGS4 block)
C#CCOCCOCCOCCNc1nc(N2CCN(C(=O)CCCCCCCCCCNC(=O)[C@H]([C@@H](C)CC)n3cc(CCCCN=C(N)N)nn3)CC2)nc(N2CCN(C(=O)CCCCCCCCCCNC(=O)[C@H](CO)n3cc(CCCCCN)nn3)CC2)n1	MrgX1 ag 151 (no result: RGS4 pot, RGS4 block)
Cc1ccc(-c2csc(Cc3nc(-c4cc5ccccc5oc4=O)cs3)n2)cc1	RGS4 pot -7
COC(=O)COc1ccc(C(=O)Cn2c(NCCCO)nc3ccccc32)cc1	none
COc1cc(C(=O)C(=O)c2ccc(O)c(OC)c2)ccc1O	none
CCCCCC[n+]1c(-c2ccccc2)csc1Nc1ccccc1	none
N=C1SC(c2ccccc2)C(=O)N1c1ncc(Cc2ccccc2)s1 (configuration not stated)	none
